{"data": "Measurements pooled from the literature", "target": "Serine/threonine-protein kinase DCLK3 (DCLK3, Homo sapiens, UniProt Q9C098)", "Residues used in one study (Q9C098 1-648)": "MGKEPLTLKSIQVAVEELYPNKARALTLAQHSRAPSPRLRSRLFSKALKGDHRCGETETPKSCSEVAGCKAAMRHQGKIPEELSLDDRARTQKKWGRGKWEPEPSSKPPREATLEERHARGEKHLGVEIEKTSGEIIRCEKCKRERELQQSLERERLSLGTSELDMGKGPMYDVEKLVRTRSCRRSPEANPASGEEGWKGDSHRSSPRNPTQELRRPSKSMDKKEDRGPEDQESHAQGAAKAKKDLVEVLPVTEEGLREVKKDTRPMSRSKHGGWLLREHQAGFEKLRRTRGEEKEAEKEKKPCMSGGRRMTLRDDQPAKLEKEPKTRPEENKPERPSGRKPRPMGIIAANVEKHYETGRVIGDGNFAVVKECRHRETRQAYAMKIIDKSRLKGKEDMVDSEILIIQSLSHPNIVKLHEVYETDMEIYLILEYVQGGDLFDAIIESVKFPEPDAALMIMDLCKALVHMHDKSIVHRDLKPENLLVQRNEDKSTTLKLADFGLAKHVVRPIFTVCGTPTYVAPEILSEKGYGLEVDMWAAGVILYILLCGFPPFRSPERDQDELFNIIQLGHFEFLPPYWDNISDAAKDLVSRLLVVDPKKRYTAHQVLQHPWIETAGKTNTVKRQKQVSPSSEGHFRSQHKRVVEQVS", "note": "Lines come from different studies, so protocols differ."}
{"Compound": "Cc1cnc(NC2CCOCC2)nc1-n1cnc(C(=O)NC(CN)c2cc(F)cc(Cl)c2)c1 (stereo not drawn)", "effect on": "enzyme activity", "mode": "inhibitor", "technique": "radiometric", "concentration": "1 µM", "measurement": "remaining activity", "value": "56%"}
{"Compound": "COc1cc(-c2cn(C3CCc4ccccc4N(CC(F)(F)F)C3=O)nn2)ccc1-n1ccc(C)n1 (stereo not drawn)", "effect on": "cell-free assay", "technique": "competition with immobilised ligand", "concentration": "1 µM", "measurement": "remaining binding", "value": "100%"}
{"Compound": "CN1CC(Oc2cnc(C#N)cc2-c2ccn3nc(NC(=O)C4CC4)cc3c2)C1", "effect on": "enzyme activity", "mode": "inhibitor", "concentration": "1 µM", "measurement": "inhibition", "value": "-4%"}
{"Compound": "Cc1cc(NC(=O)c2cccc3cc(-c4cccc5[nH]nc(N)c45)ccc23)ccc1F", "effect on": "enzyme activity", "mode": "inhibitor", "concentration": "0.1 µM", "measurement": "activity vs control", "value": "110%"}
{"Compound": "COc1ccc2c(O[C@@H]3C[C@H]4C(=O)N[C@]5(C(=O)O)CC5/C=C\\CCCCC[C@H](NC(=O)OC5CCCC5)C(=O)N4C3)cc(-c3csc(NC(=O)C(C)C)n3)nc2c1C (stereo partly drawn)", "effect on": "cell-free assay", "technique": "competition with immobilised ligand", "concentration": "1 µM", "measurement": "remaining binding", "value": "96%"}
{"Compound": "COc1cc(Cl)c(C(=O)N[C@@H](CN[C@H]2CC[C@@H](N)CC2)Cc2ccc(C#N)cc2)cc1-c1ccc(CN[C@H](C)c2ccc(C)cc2)o1", "effect on": "enzyme activity", "mode": "inhibitor", "concentration": "1 µM", "measurement": "remaining activity", "value": "89%"}
{"Compound": "Cc1ccc(NC(=O)c2ccc(C)c(C(F)(F)F)c2)cc1C#Cc1nn(C2CCC(O)CC2)c2ncnc(N)c12 (stereo not drawn)", "effect on": "cell-free assay", "concentration": "10 µM", "measurement": "remaining signal", "value": "101%"}
{"Compound": "Cc1ccc(C(=O)Nc2ccc(CN3CCN(C)CC3)c(C(F)(F)F)c2)cc1C#Cc1cnc2cccnn12", "effect on": "enzyme activity", "mode": "inhibitor", "concentration": "23.5 nM", "measurement": "remaining activity", "value": "100%"}
{"Compound": "Nc1ncnc2occ(-c3ccc(NC(=O)Nc4cc(C(F)(F)F)ccc4F)cc3)c12", "effect on": "cell-free assay", "mode": "inhibitor", "concentration": "20 µM", "measurement": "remaining signal", "value": "24%"}
